The results in this text go back to ChEMBL document CHEMBL1156079, “Imidazoquines as antimalarial and antipneumocystis agents” (J Med Chem, 2009).

≈ marks a conversion by molar mass, not a printed value. Some results are limits rather than exact numbers.

The nature of data set [1]: Solubility in water. The data set is classed as physicochemical.
Data set [2] can be described thus: Chemical stability by HPLC analysis. The data set is classed as physicochemical.
Data set [3] deals with A549. Nature of the data set: Cytotoxicity against human A549 cells after 72 hrs. The data set is classed as cell-based. Particulars: A549, 72 h.
Data set [4] deals with Plasmodium berghei. Nature of the data set: Antiplasmodial activity against liver-stage GFP expressing Plasmodium berghei sporozoites infected in human HuH7 cells assessed as inhibition of parasite schizonts development after 48 hrs by FACS analysis. The data set is classed as functional, organism-based. Particulars: for Activity: Huh-7; for IC50: Huh-7, Liver.
In data set [5] the test system is Plasmodium falciparum. The experiment in a line: Antiplasmodial activity against chloroquine-resistant blood stage Plasmodium falciparum W2 after 48 hrs by FACS analysis. The data set is classed as functional, organism-based. The conditions noted are these: W2, 48 h.
For data set [6], the species on record is Homo sapiens. The experiment in a line: Half life in human plasma by HPLC analysis.
In data set [7] the test system is Pneumocystis carinii. The experiment in a line: Antipneumocystis activity against Pneumocystis carinii assessed as reduction in parasite ATP content after 24 hrs by luciferin-luciferase assay. The data set is classed as functional, organism-based. The gist of the method:
(§1)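 P. carinii from immunosuppressed, intratracheally inoculated Long Evans and Brown Norway rats, 10⁸ nuclei/ml in supplemented RPMI 1640 with 20% calf serum, pH 7.5–8.0, 380 mOsm. Compounds added in DMSO (final <0.2% v/v). Incubated at 35 °C, 10% CO₂, with daily medium change; sampled at 24, 48 and 72 h. ATP measured by luciferin-luciferase as % of untreated control; triplicate wells across isolation batches, three readings each.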

Data set [8] concerns Pneumocystis carinii. The experiment in a line: Antipneumocystis activity against Pneumocystis carinii assessed as reduction in parasite ATP content after 24 to 72 hrs by luciferin-luciferase assay. The data set is classed as functional, organism-based. The gist of the method:
as §1

Data set [9] can be described thus: Octanol/water partition coefficient, log P of the compound. The data set is classed as physicochemical.
The test system of data set [10] is Pneumocystis carinii. The experiment in a line: Antipneumocystis activity against Pneumocystis carinii assessed as reduction in parasite ATP content after 72 hrs by luciferin-luciferase assay. It is filed as functional, organism-based. The gist of the method:
as §1

The test system of data set [11] is Pneumocystis carinii. The experiment in a line: Antipneumocystis activity against Pneumocystis carinii assessed as reduction in parasite ATP content at < 0.2% v/v by luciferin-luciferase assay. The conditions noted are these: TDE = time-dependent effect. It is filed as functional, organism-based.
Data set [12] deals with Pneumocystis carinii. Nature of the data set: Antipneumocystis activity against Pneumocystis carinii assessed as reduction in parasite ATP content after 48 hrs by luciferin-luciferase assay. The data set is classed as functional, organism-based. The essentials: as §1
Data set [13] relates to Plasmodium berghei. The experiment in a line: Antiplasmodial activity against Plasmodium berghei ANKA infected in BALB/c mice (Mus musculus) assessed as parasite-transmission to Anopheles stephensi after feeding on infected mice (Mus musculus) at 50 umol/kg, intraperitoneally administered 4 days after infection measured 10 days after 2 hrs of mosquito feeding by transmission-blocking activity assay relative to control. It is filed as functional. The gist of the method:
(§2)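 Balb/C mice infected with P. berghei ANKA; after 4 days, once gametocytes were seen on Giemsa blood films, groups of six got one intraperitoneal dose (10 or 50 μmol/kg; PBS controls). At 2 h, anesthetized mice fed ca. 50 glucose-starved female An. stephensi for 2 h. Ten days later, 10 mosquitoes per cage dissected; midgut oocysts counted, giving % infected mosquitoes and mean oocysts per mosquito.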

Data set [14] relates to Plasmodium berghei. Nature of the data set: Antiplasmodial activity against Plasmodium berghei ANKA infected in BALB/c mice (Mus musculus) assessed as parasite-transmission to Anopheles stephensi after feeding on infected mice (Mus musculus) at 10 umol/kg, intraperitoneally administered 4 days after infection measured 10 days after 2 hrs of mosquito feeding by transmission-blocking activity assay relative to control. It is filed as functional. The gist of the method: as §2

A short description of data set [15]: Selectivity index, ratio of cytotoxicity against human A549 cells to IC50 for chloroquine-resistant blood-stage Plasmodium falciparum W2. The conditions noted are these: read-out: Selectivity Index. It is filed as toxicity, cell-based.

Broadly, the solubility is how much of the substance goes into solution per volume. A low value points to a poorly soluble substance. For orientation: IC50 means the concentration that inhibits the measured activity by half. In general, half-life refers to the time needed for the level to fall by half in the phase considered. A word on the logP: it is a log measure of how a compound divides between an organic and an aqueous phase. A high value points to higher lipophilicity. As to `COc1cc(NC(C)CCCN2C(=O)CN(C(=O)[C@H](N)C(C)C)C2(C)C)c2ncccc2c1` (stereo partly specified), the concentration in solution in data set [1] (water) (solubility) was 46.5 µg/mL (≈ 102 µM). Also, the Stability entry in data set [2] is “Stable”. For the same compound, the IC50 amounted to 5.5 µM in [3]; 17 µM in data set [4]; 7.9 µM in [5]; 54.3 µM in data set [7]; 13.6 µM in data set [10]; 20.2 µM in data set [12]. The values for the Activity entry in data set [4], in data set [8] and in [11] were “Dose-dependent effect”, “Dose-dependent effect” and “tde”, respectively. Moreover, the half-life in data set [6] was > 72 h. Besides, the logP in [9] amounted to 2.93.
`COc1cc(NC(C)CCCN2C(=O)[C@@H](C)N(C(=O)CN)C2(C)C)c2ncccc2c1` (stereo partly specified) registered a solubility in data set [1] (water) of 110 µg/mL (≈ 257 µM). Also, in [2], the Stability result is reported as “Stable”. In addition, the IC50 in [3] is > 100 µM; in [4], 21 µM; in data set [5], 5.5 µM; in [7], ≥ 50 µM; in data set [10], 52.2 µM; in data set [12], 75.4 µM. In addition, the Activity entry was “Dose-dependent effect” in [4]; 37.5% in data set [13]; “Dose-dependent effect” in data set [8]; 62% in [14]; “tde” in data set [11]. Further, in data set [6], the half-life was > 72 h. The compound further displayed a log partition coefficient (logP) in data set [9] of 2.57.
On to `COc1cc(NC(C)CCCN2C(=O)CN(C(=O)[C@H](N)Cc3ccccc3)C2(C)C)c2ncccc2c1` (stereo partly specified), for which the concentration in solution in data set [1] (water) (solubility) came to 5.4 µg/mL (≈ 10.7 µM). In data set [2], the Stability entry is given as “Stable”. In addition, the IC50 in [3] was found to be 9.1 µM; in data set [4], 21 µM; in data set [5], 9.9 µM; in data set [7] it was 24 µM; in data set [10], 10.1 µM; in data set [12], 18.5 µM. The Activity result was “Dose-dependent effect” in [4]; 40% in data set [13]; “Dose-dependent effect” in [8]; 43.8% in [14]; “tde” in data set [11]. The half-life in [6] is > 72 h. In data set [9], this compound displayed a logP of 3.6.
For the compound `COc1cc(NC(C)CCCN2C(=O)[C@@H](C)NC2(C)C)c2ncccc2c1` (stereo partly specified), the solubility in data set [1] (water) was 29.8 µg/mL (≈ 80.4 µM). Also, the half-life in data set [6] was > 72 h. The logP in data set [9] worked out at 3.25.
In data set [1] (buffer), `COc1cc(NC(C)CCCN)c2ncccc2c1` (stereo unspecified) [PRIMAQUINE] returned a solubility of 56.4 µg/mL (≈ 217 µM). Moreover, the IC50 in [3] is > 100 µM; in [7] it was 18.1 µM; in data set [10], 3.5 µM; in [12], 8.5 µM. The Activity in data set [13] is 2.9%; in data set [8], “Dose-dependent effect”; in data set [14], 40%; in data set [11] it was “tde”. The logP in data set [9] was 2.76.
Compound `COc1cc(NC(C)CCCN2C(=O)CN(C(=O)CN)C2(C)C)c2ncccc2c1` (stereo unspecified) gave a solubility in [1] (water) of 150 µg/mL (≈ 363 µM). Further, the Stability result in data set [2] is “Stable”. The IC50 is > 100 µM in [3]; 22 µM in data set [4]; 6.7 µM in data set [5]; 43.8 µM in data set [7]; 28.1 µM in data set [10]; 37.5 µM in [12]. The Activity entry was “Dose-dependent effect” in data set [4]; 40.5% in data set [13]; “Dose-dependent effect” in data set [8]; 42.5% in data set [14]; “tde” in data set [11]. For the same compound, in data set [6], the half-life was > 72 h. The same compound showed a logP in data set [9] of 2.19.
Compound `COc1cc(NC(C)CCCN2C(=O)CN(C(=O)[C@H](N)CCSC)C2(C)C)c2ncccc2c1` (stereo partly specified) showed a solubility in data set [1] (water) of 11.7 µg/mL (≈ 24 µM). The Stability entry in data set [2] is reported as “Stable”. The IC50 in data set [3] came out at 7.9 µM; in data set [4], 31 µM; in data set [5] it was 12.5 µM; in data set [7], 23.8 µM; in [10] it was 7 µM; in data set [12] it was 13.1 µM. Moreover, the Activity entry in [4] was “Dose-dependent effect”; in data set [13], 26.4%; in data set [8] it was “Dose-dependent effect”; in data set [14] it was 47.1%; in data set [11] it was “tde”. Also, the half-life in data set [6] was > 72 h. Also, the logP in data set [9] was found to be 2.94.
In [1] (water), `COc1cc(NC(C)CCCN2C(=O)CNC2(C)C)c2ncccc2c1` (stereo unspecified) had a solubility of 40.5 µg/mL (≈ 114 µM). Moreover, the lipophilicity (logP) in data set [9] was 3.07.
In [1] (water), `COc1cc(NC(C)CCCN2C(=O)CN(C(=O)[C@@H](C)N)C2(C)C)c2ncccc2c1` (stereo partly specified) yielded a solubility of 120 µg/mL (≈ 281 µM). Besides, the Stability result in data set [2] is recorded as “Stable”. Moreover, the IC50 in [3] amounted to 7.8 µM; in [4], 10 µM; in data set [7] it was 39.6 µM; in [10] it was 8.4 µM; in [12], 18.7 µM. For the same compound, the Activity entry in [4] is “Dose-dependent effect”; in data set [13], 40.1%; in data set [8], “Dose-dependent effect”; in data set [14] it was 67.9%; in [11] it was “tde”. Also, the half-life in data set [6] was > 72 h. This compound returned a logP in data set [9] of 2.49.
Turning to `COc1cc(NC(C)CCCN2C(=O)CN(C(=O)[C@H](N)CC(C)C)C2(C)C)c2ncccc2c1` (stereo partly specified), the concentration in solution in data set [1] (water) (solubility) was 26.6 µg/mL (≈ 56.6 µM). Moreover, the Stability result in [2] was “Stable”. For the same compound, the IC50 was 21.2 µM in data set [3]; 24 µM in data set [4]; 6.3 µM in data set [5]; 31.1 µM in data set [7]; 10.9 µM in data set [10]; 17.9 µM in data set [12]. Further, the figures for the Activity result in [4], in data set [8] and in [11] were “Dose-dependent effect”, “Dose-dependent effect” and “tde”, respectively. Moreover, the selectivity ratio in [15] turned out to be 3.5. Moreover, in [6], the half-life was > 72 h. Further, the logP in data set [9] worked out at 3.36.
`COc1cc(N(C(C)=O)C(C)CCCN2C(=O)CN(C(C)=O)C2(C)C)c2ncccc2c1` (stereo unspecified): the IC50 was > 100 µM in [3]; > 10 µM in data set [5]; ≥ 50 µM in data set [7]; ≥ 50 µM in data set [10]; ≥ 50 µM in data set [12].
In turn, `CC[C@H](C)[C@@H](N)C(=O)N1CC(=O)N(CCCC(C)Nc2cc(OC)cc3cccnc23)C1(C)C` (stereo partly specified) showed a solubility in data set [1] (water) of 29.7 µg/mL (≈ 63.2 µM). The Stability result in data set [2] is “Stable”. The IC50 in data set [3] was 14.9 µM; in data set [4], 13 µM; in data set [5], 8.7 µM; in data set [7], 27.5 µM; in data set [10], 9.8 µM; in [12], 16 µM. Further, the Activity result in [4] is “Dose-dependent effect”; in data set [13] it was 62.2%; in [8] it was “Dose-dependent effect”; in [14] it was 83.3%; in data set [11], “tde”. The half-life in data set [6] was > 72 h. Also, the logP in [9] turned out to be 3.4.
Take `COc1cc(NC(C)CCCN2C(=O)CN(C(C)=O)C2(C)C)c2ncccc2c1` (stereo unspecified): the IC50 is > 100 µM in data set [3]; > 10 µM in [5]; ≥ 50 µM in data set [7]; 36.7 µM in data set [10]; 102 µM in data set [12].
